This excerpt belongs to a sample that is enriched for hits.
Dyrk1A ADPGlo – rat Dyrk1A kinase inhibitors, primary screen, biochemical, single point, plate reader; Dual specificity tyrosine-phosphorylation-regulated kinase 1A (Rattus norvegicus), Q63470; ADP-Glo luminescence, NFATc1 peptide; inhibition, % at 12.5 µM; 0.43% of 310,000 active; AID 504441, 2011; in the data active = inhibition above about 50%;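 also: plate controls were vehicle with enzyme for no effect and no enzyme for full effect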
GSK3A inh – blockers of GSK3A enzyme activity – biochemical, luminescence, cell-free homogeneous, HTS, primary screen; Glycogen synthase kinase-3 alpha (Homo sapiens), P49840; GSK-3 alpha kinase, ADP-Glo luminescence, 60 min; inhibition, % at 10 µM; 0.1% of 320,000 active; AID 2650, 2010;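 active = more than half of replicates show inhibition above 20%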;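 also: GST-tagged GSK-3 alpha with peptide substrate and 25 µM ATP; 0% = DMSO neutral wells and 100% = GW8510 positive control wells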
GSK3beta inhib – human GSK3beta kinase inhibitors, primary screen, biochemical, cell-free homogeneous, HTS; activity score (negative = inhibition), % at 10 µM; Glycogen synthase kinase-3 beta (Homo sapiens), P49841; GST-GSK3beta kinase, ADP-Glo luminescence, 60 min; active compounds read low; AID 2097, 2009; 0.038% of 300,000 active;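 active = more than half of replicate wells score below -50%, meaning over 50% inhibition versus plate controls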;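 also: 0% = median DMSO wells and -100% = median GW8510 positive control wells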
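Test system: GST-tagged human GSK3beta kinase, cell-free; evaluation: activity score scaled between in-plate DMSO and GW8510 controls; measured by: ADP-Glo luminescence; incubation: 60 min reaction, RT; benchmarks: DMSO and 20 µM GW8510; reagent: peptide substrate plus 25 µM ATP (final); medium: Tris/MgCl2 kinase buffer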
STK33 kinase inh – inhibitors of purified STK33 kinase, primary screen, biochemical, ADP-Glo luminescence, homogeneous, cell-free | Serine/threonine-protein kinase 33 (Homo sapiens), Q9BYT3 | MBP phosphorylation | inhibition, % at 10 µM | 0.073% of 320,000 active | AID 2661, 2010;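 active = inhibition at or above 25%, using the most active replicate where run in duplicate; inactive = inhibition below 25%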
Target sequence (Q9BYT3 whole entry, looked up): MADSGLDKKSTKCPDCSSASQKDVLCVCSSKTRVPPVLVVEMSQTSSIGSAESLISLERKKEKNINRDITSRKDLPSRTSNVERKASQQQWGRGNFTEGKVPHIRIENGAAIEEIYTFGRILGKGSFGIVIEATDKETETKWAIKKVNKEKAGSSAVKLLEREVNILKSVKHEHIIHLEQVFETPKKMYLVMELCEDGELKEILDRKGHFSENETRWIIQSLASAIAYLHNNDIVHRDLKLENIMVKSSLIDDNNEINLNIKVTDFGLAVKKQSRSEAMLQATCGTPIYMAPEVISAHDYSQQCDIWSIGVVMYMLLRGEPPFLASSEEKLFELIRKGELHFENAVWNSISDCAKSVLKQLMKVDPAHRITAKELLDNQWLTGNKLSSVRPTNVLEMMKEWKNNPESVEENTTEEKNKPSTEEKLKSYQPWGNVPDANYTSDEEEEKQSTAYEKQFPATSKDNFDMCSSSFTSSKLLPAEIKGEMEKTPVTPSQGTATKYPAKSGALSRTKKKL
ADP-Glo artifact – ADP-Glo luciferase interference without Dyrk1A, dose response, artefact control for Dyrk1A inhibitor project, biochemical, luminescence, cherry-pick, set 02; ADP-Glo luciferase artifact assay, no Dyrk1A; 1,300 tested, under 10 active; AC50, µM (doses to about 12 µM), without a hit: top-dose activity change, negative = inhibition; shares compounds with Dyrk1A ADPGlo;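 active = fitted half-maximal dose AC50 no more than ten times the top valid tested dose, with luminescence dropping as dose rises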
An asterisk follows results filed as active; . = no result shown.

SMILES | Dyrk1A ADPGlo | GSK3A inh | GSK3beta inhib | STK33 kinase inh | ADP-Glo artifact
CCCCN(CC)CCCNC(=O)c1cc2cc3ccc(OC)cc3nc2o1 | 50* | -13 | -3 | 2 | 9%
COc1ccc2c(c1)C(=NN)c1cc(OC)ccc1-2 | 79* | 1 | -3 | 5 | 6%
C/C(=C/c1oc2ccc(O)cc2c1[N+](=O)[O-])N(C)C | 52* | -1 | -3 | 0 | 7%
O=C(O)CSc1ncnc2scc(-c3ccccc3)c12 | 73* | 8 | 1 | 7 | 11%
CN(C(=O)COC(=O)C(C)(C)Oc1ccc(Cl)cc1)c1c(N)n(Cc2ccccc2)c(=O)[nH]c1=O | 9 | 3 | -1 | -2 | .
CCOc1ccc(-c2c(C(=O)N/N=C/c3ccoc3)nnn2-c2nonc2N)cc1 | 3 | 7 | 0 | 0 | .
O=C(NCCCN1CCCCC1)c1ccc2c(c1)NC(=O)c1ccccc1S2 | 4 | 6 | -4 | 3 | .
COc1ccc(-c2cc(-c3nnc(-c4ccncc4)o3)c3ccccc3n2)cc1 | -6 | -2 | -2 | -2 | .
Nc1nc(NCc2ccc(Cl)cc2)nc(NCCO)c1[N+](=O)[O-] | 40 | 13 | -1 | -2 | .
CC(OC(=O)CN1C(=O)c2ccccc2C1=O)C(=O)NC1CCCCC1C (stereo unspecified) | 16 | -2 | . | 0 | .
O=C1NC(=S)SC1=Cc1ccc2c(c1)OCO2 | 49 | . | . | . | .
CCCCC(CC)CN=C(N)NC(N)=NCCCCCCN=C(N)NC(N)=NCC(CC)CCCC (stereo unspecified) | 52* | 20 | . | 29* | 12%
c1ccc(Cc2nnc3sc(-c4ccc5c(c4)OCO5)nn23)cc1 | 15 | 1 | -2 | -1 | .
CCOC(=O)c1ccc2ncc(C(=O)OCC)c(Nc3ccc(N4CCOCC4)cc3)c2c1 | 65* | 24 | -16 | 4 | 6%
O=[N+]([O-])c1ccc(O)c(C=NNc2ccc(S(=O)(=O)O)cc2)c1 | 73* | . | . | . | 9%
COc1cc(O)cc2cc3c(c(O)c12)C(=O)CC(C)(O)O3 (stereo unspecified) | 108* | 21 | . | 8 | 5%
COC(=O)c1[nH]c2cc(OC)ccc2c1N | 75* | . | 1 | 2 | 10%
CC(=O)O[C@H](COc1c2ccoc2cc2oc(=O)ccc12)C(C)(C)O | 68* | -2 | . | 2 | 10%
CCOC(=O)C1CCCN(C(=O)CN2C(=O)/C(=C/c3ccc(OC)cc3)Oc3ccccc32)C1 (stereo unspecified) | -2 | 0 | -2 | 0 | .
COc1ccccc1-c1sc2ccccc2c1C#Cc1ccc(N(C)C)cc1 | 51* | -2 | . | 0 | 8%
CC(C)[C@H](NC(=O)N1CC(=O)Nc2ccccc21)C(=O)Nc1nccs1 | . | 1 | 0 | -1 | .
O=C1c2ccccc2N2C(=O)c3ccccc3[C@H]2N1c1ccccc1 | 1 | 4 | -1 | 0 | .
S=c1[nH]c2ccccc2n2c(=S)[nH]nc12 | 56* | 7 | 0 | 3 | 7%
CC1OC(OCC2OC(Oc3c(-c4ccc(O)cc4)oc4cc(O)cc(O)c4c3=O)C(O)C(O)C2O)C(O)C(O)C1O (stereo unspecified) | 53* | 12 | -22 | 0 | 8%
COc1ccc2cc3cc(C(=O)NCCCN4CCC(C)CC4)oc3nc2c1 | 53* | 8 | . | -1 | 7%
Cc1ccc2c(c1)C(=C(C#N)C#N)CCN2 | 61* | . | . | . | 9%

Screening data: PubChem, Broad Institute
